TRPC4 inh: TRPC4 (mouse) channel inhibition; HEK293 TRPC4beta/mu-opioid, DAMGO-evoked Fluo4 calcium flux; active compounds read low; Q9QUQ5; B-score at 10 µM; actives 0.39% (n = 300,000);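 active = B-score over 3 SD under the library average, no early fluorescence shift, positive overall ratio signal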
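Material: HEK293 cells with stable TRPC4beta plus mu-opioid receptor expression; probe or stimulus: DAMGO in two steps, submaximal then maximal; technique: Fluo4 calcium fluorescence by kinetic imaging, 5 s 1 Hz baseline; measure: integrated fluorescence ratio relative to baseline, converted to per-well B score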
TRPC4 potent: TRPC4 (mouse) allosteric potentiation; B-score at 10 µM; actives 0.42% (n = 310,000); HEK293 TRPC4beta/mu-opioid, DAMGO EC20, Fluo-4 Ca2+ flux; active compounds read high; Q9QUQ5;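 active = B-score of calcium response area above 5 SD of library B-scores, with initial fluorescence ratio within 5 SD of library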;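 note: B-score of integrated fluorescence ratio over time as area under calcium response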
Kir21 block: blocks the mouse Kir2.1 inward-rectifier potassium channel | P35561 | HEK293-Kir2.1, FluxOR thallium flux fluorescence; active compounds read low | B-score at 10 µM | actives 0.85% (n = 310,000) | AID 1672;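 active = fluorescence ratio B-score at or below minus 3 SD of library scores, with starting-brightness B-score within 2 SD, cut at about -4.2 in these data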;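 note: channel flux triggered by added potassium and thallium sulfate stimulus; B-score of peak minus minimum fluorescence over baseline after thallium stimulus; more negative B-score means stronger Kir2.1 block with less thallium influx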
TRPC6 activator: activators of mouse TRPC6 channel; HEK293-TRPC6 membrane potential dye fluorescence; active compounds read high; B-score at 10 µM; actives 0.13% (n = 310,000);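 active = B-score of the integrated fluorescence ratio above library mean plus 3 SD, and starting fluorescence ratio within library mean plus 5 SD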;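 note: higher score means more depolarization so channel activation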
Target sequence (Q61143 whole entry, looked up): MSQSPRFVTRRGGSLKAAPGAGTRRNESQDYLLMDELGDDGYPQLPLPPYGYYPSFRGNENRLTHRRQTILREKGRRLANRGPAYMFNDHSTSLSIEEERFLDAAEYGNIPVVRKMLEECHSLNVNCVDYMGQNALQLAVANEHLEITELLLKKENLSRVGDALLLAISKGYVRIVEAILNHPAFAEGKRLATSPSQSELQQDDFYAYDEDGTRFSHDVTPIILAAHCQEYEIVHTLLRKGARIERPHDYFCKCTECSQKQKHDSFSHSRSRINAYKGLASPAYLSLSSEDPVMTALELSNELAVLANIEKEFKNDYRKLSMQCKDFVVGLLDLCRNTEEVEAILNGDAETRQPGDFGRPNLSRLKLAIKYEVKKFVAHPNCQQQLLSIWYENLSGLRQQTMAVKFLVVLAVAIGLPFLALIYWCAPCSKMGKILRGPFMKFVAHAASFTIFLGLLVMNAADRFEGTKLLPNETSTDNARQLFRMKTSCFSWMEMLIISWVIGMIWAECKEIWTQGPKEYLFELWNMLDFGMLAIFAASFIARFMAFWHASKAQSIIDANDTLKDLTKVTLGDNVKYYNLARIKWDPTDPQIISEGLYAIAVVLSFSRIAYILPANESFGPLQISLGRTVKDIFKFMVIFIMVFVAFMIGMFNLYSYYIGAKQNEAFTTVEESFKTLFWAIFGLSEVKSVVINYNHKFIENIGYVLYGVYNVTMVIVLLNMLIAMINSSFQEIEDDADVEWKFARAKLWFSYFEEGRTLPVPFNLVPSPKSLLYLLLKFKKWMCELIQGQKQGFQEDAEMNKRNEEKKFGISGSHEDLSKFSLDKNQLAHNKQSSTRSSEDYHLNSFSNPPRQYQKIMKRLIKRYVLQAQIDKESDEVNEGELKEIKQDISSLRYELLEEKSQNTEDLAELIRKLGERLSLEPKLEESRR
TRPC6 inhibitor: inhibitors of mouse TRPC6 channel; Q61143; HEK293-TRPC6, membrane potential dye, ACh-evoked depolarization; active compounds read low; B-score at 10 µM; actives 1.1% (n = 310,000); AID 2553;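 active = B-score under library mean minus 3 SD, initial fluorescence not abnormally high, positive integrated signal ratio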;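 note: B-score derived from integrated fluorescence ratio over the kinetic read; more negative B-score means stronger inhibition of depolarization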
TRPC4 act: opens the mouse TRPC4 cation channel. actives 0.49% (n = 310,000). HEK293 TRPC4beta/mu-opioid, Fluo4 calcium fluorescence; active compounds read high. AID 2237. Q9QUQ5. B-score at 10 µM;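 active = B-score above 5 SD of library B-scores, and initial fluorescence ratio not above library mean plus 5 SD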;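 note: positive B-score marks a calcium rise read as TRPC4 activation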
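System – HEK293 cells stably co-expressing mouse TRPC4beta and mu-opioid receptor · Signal – Fluo4 calcium-sensitive dye fluorescence, kinetic, 1 Hz baseline · Benchmarks – buffer (low) and maximal DAMGO (high) · Read-out – B score of integrated fluorescence ratio per well · Incubation – dye loading 45 min room temperature, 110 s kinetic read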
TRPC4 spec 2: mouse TRPC4 off-target activity of TRPC6 inhibitors, second screen. inhibition, % at 10 µM. AID 2776. shares compounds with TRPC6 inhibitor. HEK293 TRPC4/MOR, membrane potential dye fluorescence; channel activated by saturating DAMGO dose. actives 42% (n = 920);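 active = compounds whose fluorescence signal differed from control wells by over 3 SD, either direction, in both duplicate plates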
TRPC4 spec: mouse TRPC4 off-target activity of TRPC6 inhibitors; HEK293 TRPC4/mu-opioid, membrane potential fluorescence; activity change, negative = inhibition, % at 10 µM; actives 61% (n = 920); shares compounds with TRPC6 inhibitor;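 active = rise or fall in signal beyond 3 SD of buffer-only wells in both replicate plates, either sign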;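 note: integrated kinetic ratio of fluorescence range over baseline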
HEK293 MPD ctr 2-1: second check of TRPC6 inhibitor effects in parental HEK293 cells; actives 31% (n = 920); parental HEK293 membrane potential dye fluorescence; maximal acetylcholine challenge after compound addition; signal change vs control, % at 10 µM; AID 2779; shares compounds with TRPC6 inhibitor;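 active = membrane potential signal moving either way by over 3 SD of the maximum-effect control, in both duplicate plates, meaning non-specific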
HEK293 MPD ctr-1: counter-screen for TRPC6 inhibitors: effect in parental HEK293 cells; shares compounds with TRPC6 inhibitor; parental HEK293 membrane potential dye fluorescence; membrane potential signal change, % at 10 µM; actives 60% (n = 920); AID 2780;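 active = membrane potential signal shifting up or down by more than 3 SD of buffer-only wells, on both duplicate plates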
HEK293 MPD ctr-2: checks TRPC6 modulator effects in parental HEK293 cells; membrane potential signal change, % at 10 µM; actives 51% (n = 2,400); shares compounds with TRPC6 inhibitor; membrane potential dye fluorescence;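 active = membrane potential signal moves up or down beyond 5 SD from buffer-only wells, on both duplicate plates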
HEK293 MPD ctr 2-2: parental HEK293 nonspecific activity of TRPC6 modulators, second screen | shares compounds with TRPC6 inhibitor | membrane potential dye fluorescence; after compound, maximal acetylcholine stimulation | inhibition, % at 10 µM | actives 14% (n = 2,400);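 active = membrane potential signal drops by more than 5 SD from the mean control signal, in both duplicate plates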;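 note: plate controls were acetylcholine ECmax control wells for no effect and buffer only wells for full effect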
TRPC4 ctr mod: tests whether TRPC6 modulators also affect mouse TRPC4; shares compounds with TRPC6 inhibitor; HEK293 TRPC4/mu-opioid, membrane potential fluorescence; percent change from control (negative = decrease, positive = increase), % at 10 µM; actives 69% (n = 2,400); AID 488927;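 active = membrane potential signal moved up or down beyond 5 SD of buffer control wells, in both duplicate plates, actives on both sides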;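 note: plate controls were assay buffer wells for no effect and DAMGO maximal-effect wells for full effect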
TRPC4/MOR inh 2: second check of whether TRPC6 modulators also affect mouse TRPC4; shares compounds with TRPC6 inhibitor; HEK293 TRPC4/mu-opioid, membrane potential dye fluorescence; stimulated with maximal-effect DAMGO; actives 55% (n = 2,400); inhibition, % at 10 µM;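 active = drop in membrane potential signal beyond 5 SD of the control wells in both duplicate plates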;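 note: TRPC4 counter screen for TRPC6 hits run under conditions tuned for TRPC6 not TRPC4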
TRPC6 inh conf: confirmation of mouse TRPC6 inhibitors. actives 43% (n = 3,300). HEK293-TRPC6, membrane potential dye, ACh-evoked depolarization. inhibition, % at 10 µM. shares compounds with TRPC6 inhibitor;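 active = fluorescence ratio falls more than 5 SD below the full-stimulation control mean, in both duplicate runs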;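 note: integrated fluorescence ratio of peak minus minimum over baseline after agonist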
TRPC6 act conf: confirmation of mouse TRPC6 activators; actives 11% (n = 2,800); shares compounds with TRPC6 inhibitor; HEK293-TRPC6 membrane potential dye fluorescence, FDSS; activation, % at 10 µM;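 active = ratio signal rise beyond 5 SD above unstimulated control wells' mean, seen in both duplicate runs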;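 note: plate controls were buffer EC0 wells for no effect and acetylcholine ECmax response for full effect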
Numbers without * were called inactive; i = inactive; . = not tested or not shown; ! = not active in a repeat. A selection: hits, their analogues and other compounds. The true share with any hit is near 2.9%.

SMILES	TRPC4 inh	TRPC4 potent	Kir21 block	TRPC6 activator	TRPC6 inhibitor	TRPC4 act	HEK293 MPD ctr-2	HEK293 MPD ctr 2-2	TRPC4 ctr mod	TRPC4/MOR inh 2	TRPC6 inh conf	TRPC6 act conf	others
COc1ccc2c(Cl)c(-c3nnc(SCC(N)=O)n3C)sc2c1	i	i	-0.68	i	i	i	.	.	.	.	.	.
COc1ccc([N+](=O)[O-])cc1NC(=O)C(C)N1CCCC1 (centres undefined)	i	i	0.07	i	-6.1*	i	i	86%*	i	i	72%*	i
CCOC(=O)c1c(NC(=O)c2ccc(S(=O)(=O)N(C)CC3CCCO3)cc2)sc2c1CCN(C)C2 (centres undefined)	i	i	-2.2	i	-5.2*	i	167%*	i	-30%*	i	i	i
Cc1cc(C)nc(/N=C(\N)N(Cc2ccccc2)Cc2ccccc2)n1	-7*	i	-1.6	i	-7.5*	i	.	.	.	.	i	i	TRPC4 spec 2=40%*;TRPC4 spec=37%*;HEK293 MPD ctr 2-1=i;HEK293 MPD ctr-1=3.8%*
COc1ccc(OC)c(Nc2cc(C(=O)NCCCN3CCOCC3)c3ccccc3n2)c1	i	i	-0.01	i	-5.5*	i	i	i	i	45%*	i	i
O=[N+]([O-])c1cccnc1N1CCN(c2ccccc2F)CC1	i	i	0.67	i	i	i	.	.	.	.	.	.
CC1=CC(C)(C)N(C(=O)CNC2CCCCC2)c2cc(C)ccc21	i	i	-6*	i	-5.6*	i	126%*	i	36%*	58%*	50%*	i
Cc1cc(C)n2[nH]c(=O)c(N=Nc3cccc(Cl)c3)c2n1	i	i	-0.31	i	-7.5*	i	-198%*	65%*	-28%*	37%*	46%*	i
CCOCCCn1c(=N)c(C(=O)NCc2ccc3c(c2)OCO3)cc2c(=O)n3cccc(C)c3nc21	i	i	0.11	i	-5.1*	i	i	i	-12%*	36%*	i	i
O=CN1CCN(C(=O)c2ccc([N+](=O)[O-])cc2)CC1	i	i	-0.59	i	i	i	.	.	.	.	.	.
CC1(C)C2CCC1(CS(=O)(=O)Nc1ccc(S(=O)(=O)N3CCCC3)cc1)C(=O)C2 (centres undefined)	i	i	-0.63	i	i	i	.	.	.	.	.	.
CCN(CC)CC(=O)Nc1cc(N(C)C)nc2ccccc12	i	i	-0.51	i	-7.5*	i	.	.	.	.	68%*	i	TRPC4 spec 2=70%*;TRPC4 spec=-25%*;HEK293 MPD ctr 2-1=3.0%*;HEK293 MPD ctr-1=-474%*
CCN1CCC[C@H]1CNC(=O)c1c(O)c(Cl)cc(Cl)c1OC	i	i	0.49	i	-7.4*!	i	.	.	.	.	i	i	TRPC4 spec 2=i;TRPC4 spec=i;HEK293 MPD ctr 2-1=i;HEK293 MPD ctr-1=i
N#C/C(=C\c1ccc(N2CCOCC2)o1)c1ccccc1	i	i	0.12	18*	i	i	448%*	i	89%*	i	i	166%*
CCOC(=O)C1CCCN(Cc2c(C(=O)N3CCCCC3)nc3c(C)cccn23)C1 (centres undefined)	i	i	-2.1	i	i	i	.	.	.	.	.	.
COC(=O)CN1C(=S)N(c2ccc(Cl)cc2)C(=O)C1CC(=O)Nc1ccc(Cl)cc1 (centres undefined)	i	i	0.09	i	-6.6*	i	-68%*	i	-20%*	32%*	i	i
COc1ccc(/C=N/NC(=O)Cn2nc(C)c([N+](=O)[O-])c2C)cc1	i	i	-1.8	i	i	i	.	.	.	.	.	.
Cc1ccc(NC(=O)N(Cc2cccnc2)Cc2ccco2)cc1C	i	i	-1.8	i	i	i	.	.	.	.	.	.
O=C(O)c1ccc(N/N=C/c2ccc(OC(=O)c3cccc(Cl)c3)cc2)cc1	i	i	3.4	i	i	i	.	.	.	.	.	.
O=C(C[n+]1cc2ccccc2c2ccccc21)c1ccccc1	-7*	i	1.1	i	-9.8*	49*	.	.	.	.	i	i	TRPC4 spec 2=33%*;TRPC4 spec=0.9%*;HEK293 MPD ctr 2-1=i;HEK293 MPD ctr-1=-486%*
c1cc2c3c(cccc3c1)C(N1CCCCC1)=N2	i	i	-0.63	i	-11*	i	-195%*	78%*	-52%*	93%*	76%*	i
CCOc1ccccc1CNCc1ccc(C(=O)O)cc1	i	i	-1.5	i	i	i	.	.	.	.	.	.
Cn1c(-c2ccc3c(c2)OCO3)cnc1NCc1ccc(Cl)cc1	i	i	-11*	i	-6.2*	i	i	i	i	76%*	48%*	i
Cc1cccc(CCNC(=O)C2CCCN(S(=O)(=O)c3cccc4nsnc34)C2)c1 (centres undefined)	i	i	0.17	i	i	i	.	.	.	.	.	.
COc1ccccc1/C=C/C=C1N=C(/C=C/c2ccc(Cl)cc2)OC/1=O	i	i	-3.2	i	-5.9*	i	554%*	i	32%*	i	i	.

Source: PubChem BioAssay
